Measurements reported in ChEMBL document CHEMBL1154727, “Cytotoxic activity of 3-(5-phenyl-3H-[1,2,4]dithiazol-3-yl)chromen-4-ones and 4-oxo-4H-chromene-3-carbothioic acid N-phenylamides” (Eur J Med Chem, 2010).

Key:
IMR-32 [1] = test: Growth inhibition of human IMR32 cells after 48 hrs by sulforhodamine B assay; assay type: functional, cell-based; details: IMR-32, 48 h
In short: (§1)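 Cells kept in RPMI-1640 with 10% FBS, penicillin and streptomycin; trypan blue viability check beforehand. Seeded at 1 × 10^4 cells/well, 24 h at 37 °C, 5% CO2, then treated in quadruplicate for 48 h. Compounds diluted in medium with 50 µg/ml gentamycin; single test level 100 µM. TCA fixation at 4 °C for 1 h, SRB stain, Tris pH 10.5 solubilization, OD 540 nm. IC50 taken as the mean from dose-response curves.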

IMR-32 [2] = test: Growth inhibition of human IMR32 cells at 1 uM after 48 hrs by sulforhodamine B assay; assay type: functional; details: IMR-32, 48 h, read-out: GI
In short: (§2)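 Cells grown in RPMI-1640 with 10% FBS and antibiotics, plated at 1 × 10^4 cells/well for 24 h at 37 °C, 5% CO2. Agents diluted in gentamycin-containing medium, then added in quadruplicate for 48 h. Cells fixed with cold TCA at 4 °C for 1 h, stained with 0.4% SRB, and dye dissolved in 10 mM Tris pH 10.5; absorbance read at 540 nm.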

A549 [3] = test: Growth inhibition of human A549 cells at 1 uM after 48 hrs by sulforhodamine B assay; assay type: functional; details: A549, 48 h, read-out: GI; in short: as §2
HEp-2 [4] = test: Growth inhibition of human Hep2 cells at 1 uM after 48 hrs by sulforhodamine B assay; assay type: functional; details: HEp-2, 48 h, read-out: GI; in short: as §2
COLO 205 [5] = test: Growth inhibition of human COLO205 cells after 48 hrs by sulforhodamine B assay; assay type: functional, cell-based; details: COLO 205, 48 h; in short: as §1
COLO 205 [6] = test: Growth inhibition of human COLO205 cells at 100 uM after 48 hrs by sulforhodamine B assay; assay type: functional; details: COLO 205, 48 h, read-out: GI; in short: as §1
OVCAR-5 (human) [7] = test: Growth inhibition of human OVCAR-5 cells at 100 uM after 48 hrs by sulforhodamine B assay; details: OVCAR-5, 48 h, read-out: GI
PC-3 [8] = test: Growth inhibition of human PC3 cells at 100 uM after 48 hrs by sulforhodamine B assay; assay type: functional; details: PC-3, 48 h, read-out: GI; in short: as §1
HEp-2 [9] = test: Growth inhibition of human Hep2 cells after 48 hrs by sulforhodamine B assay; assay type: functional, cell-based; details: HEp-2, 48 h; in short: as §1
A549 [10] = test: Growth inhibition of human A549 cells at 100 uM after 48 hrs by sulforhodamine B assay; assay type: functional; details: A549, 48 h, read-out: GI; in short: as §1
IMR-32 [11] = test: Growth inhibition of human IMR32 cells at 100 uM after 48 hrs by sulforhodamine B assay; assay type: functional; details: IMR-32, 48 h, read-out: GI; in short: as §1
A549 [12] = test: Growth inhibition of human A549 cells after 48 hrs by sulforhodamine B assay; assay type: functional, cell-based; details: A549, 48 h; in short: as §1
PC-3 [13] = test: Growth inhibition of human PC3 cells after 48 hrs by sulforhodamine B assay; assay type: functional, cell-based; details: PC-3, 48 h; in short: as §1
HEp-2 [14] = test: Growth inhibition of human Hep2 cells at 100 uM after 48 hrs by sulforhodamine B assay; assay type: functional; details: HEp-2, 48 h, read-out: GI; in short: as §1
OVCAR-5 (human) [15] = test: Growth inhibition of human OVCAR-5 cells after 48 hrs by sulforhodamine B assay; details: OVCAR-5, 48 h
PC-3 [16] = test: Growth inhibition of human PC3 cells at 10 uM after 48 hrs by sulforhodamine B assay; assay type: functional; details: PC-3, 48 h, read-out: GI; in short: as §2
COLO 205 [17] = test: Growth inhibition of human COLO205 cells at 10 uM after 48 hrs by sulforhodamine B assay; assay type: functional; details: COLO 205, 48 h, read-out: GI; in short: as §2
OVCAR-5 (human) [18] = test: Growth inhibition of human OVCAR-5 cells at 10 uM after 48 hrs by sulforhodamine B assay; details: OVCAR-5, 48 h, read-out: GI
A549 [19] = test: Growth inhibition of human A549 cells at 10 uM after 48 hrs by sulforhodamine B assay; assay type: functional; details: A549, 48 h, read-out: GI; in short: as §2
HEp-2 [20] = test: Growth inhibition of human Hep2 cells at 10 uM after 48 hrs by sulforhodamine B assay; assay type: functional; details: HEp-2, 48 h, read-out: GI; in short: as §2
IMR-32 [21] = test: Growth inhibition of human IMR32 cells at 10 uM after 48 hrs by sulforhodamine B assay; assay type: functional; details: IMR-32, 48 h, read-out: GI; in short: as §2
PC-3 [22] = test: Growth inhibition of human PC3 cells at 20 uM after 48 hrs by sulforhodamine B assay; assay type: functional; details: PC-3, 48 h, read-out: GI
In short: (§3)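 Cells kept in RPMI-1640 with 10% FBS, penicillin and streptomycin; viability checked by trypan blue before use. Seeded at 1 × 10^4 cells/well, 24 h at 37 °C in 5% CO2, then compound (diluted in medium with gentamycin) added in quadruplicate for 48 h. Cells fixed with cold 50% TCA at 4 °C for 1 h, stained with 0.4% SRB, dye dissolved in 10 mM Tris pH 10.5, OD read at 540 nm.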

COLO 205 [23] = test: Growth inhibition of human COLO205 cells at 20 uM after 48 hrs by sulforhodamine B assay; assay type: functional; details: COLO 205, 48 h, read-out: GI; in short: as §3
OVCAR-3 = test: Growth inhibition of human OVCAR-3 cells at 20 uM after 48 hrs by sulforhodamine B assay; assay type: functional; details: OVCAR-3, 48 h, read-out: GI; in short: as §3

Structure (SMILES) | IC50 (IMR-32 [1]) | IC50 (COLO 205 [5]) | inhibition of growth at 100 µM (COLO 205 [6]) | inhibition of growth at 100 µM (OVCAR-5 (human) [7]) | inhibition of growth at 100 µM (PC-3 [8]) | IC50 (HEp-2 [9]) | inhibition of growth at 100 µM (A549 [10]) | inhibition of growth at 100 µM (IMR-32 [11]) | IC50 (A549 [12]) | IC50 (PC-3 [13]) | inhibition of growth at 100 µM (HEp-2 [14]) | IC50 (OVCAR-5 (human) [15]) | further results
COc1cccc2c1C(=O)c1c(O)c3c(c(O)c1C2=O)C[C@@](O)(C(=O)CO)C[C@@H]3O[C@H]1C[C@H](N)[C@H](O)[C@H](C)O1 [DOXORUBICIN] | 1.7 µM |  |  |  |  |  |  |  |  |  |  |  | inhibition of growth at 1 µM (IMR-32 [2]): 55%; inhibition of growth at 1 µM (A549 [3]): 93%; inhibition of growth at 1 µM (HEp-2 [4]): 57%
O=c1c(C2N=C(c3ccccc3)SS2)coc2cc(Cl)c(F)cc12 (stereo not given) | 56.8 µM | > 100 µM | 45% | 75% | 76% | 97.6 µM | 57% | 80% | 93.5 µM | 56.9 µM | 52% | 61.7 µM | 
O=c1c(C2N=C(c3ccccc3)SS2)coc2ccccc12 (stereo not given) | 16.5 µM | > 100 µM | 18% | 11% | 23% | > 100 µM | 42% | 82% | > 100 µM | > 100 µM | 48% | > 100 µM | 
CO[C@@]12[C@H](COC(N)=O)C3=C(C(=O)C(C)=C(N)C3=O)N1C[C@@H]1N[C@@H]12 [MITOMYCIN] |  |  |  |  |  | 1.5 µM |  |  |  | 1.5 µM |  |  | inhibition of growth at 10 µM (PC-3 [16]): 41%; inhibition of growth at 10 µM (COLO 205 [17]): 44%; inhibition of growth at 10 µM (OVCAR-5 (human) [18]): 65%
O=c1c(C(=S)Nc2ccccc2)coc2ccc(F)cc12 | 89.8 µM | > 100 µM | 26% | 49% | 45% | > 100 µM | 70% | 59% | 71.9 µM | > 100 µM | 32% | > 100 µM | 
O=c1c(C(=S)Nc2ccccc2)coc2cc(Cl)c(Cl)cc12 | 89.9 µM | > 100 µM | 16% | 2% | 16% | > 100 µM | 3% | 18% | 71.2 µM | 95.4 µM | 4% | > 100 µM | 
O=c1c(C(=S)Nc2ccccc2)coc2cc(Cl)ccc12 | 92.7 µM | > 100 µM | 38% | 47% | 55% | > 100 µM | 66% | 56% | 63.6 µM | 90.8 µM | 41% | > 100 µM | 
O=c1c(C2N=C(c3ccccc3)SS2)coc2cc(Cl)c(Cl)cc12 (stereo not given) | 58 µM | > 100 µM | 50% | 68% | 70% | 98 µM | 52% | 77% | 95 µM | 60 µM | 51% | 65.2 µM | 
O=c1c(C(=S)Nc2ccccc2)coc2ccccc12 | 95.8 µM | 72.6 µM | 71% | 58% | 63% | > 100 µM | 79% | 53% | 52.8 µM | 60.6 µM | 32% | 86.4 µM | 
CC(=O)O[C@H]1C(=O)[C@@]2(C)[C@H]([C@H](OC(=O)c3ccccc3)[C@]3(O)C[C@H](OC(=O)[C@H](O)[C@@H](NC(=O)c4ccccc4)c4ccccc4)C(C)=C1C3(C)C)[C@]1(OC(C)=O)CO[C@@H]1C[C@@H]2O [PACLITAXEL] |  |  |  |  |  |  |  |  | 2.7 µM |  |  | 2.7 µM | inhibition of growth at 10 µM (A549 [19]): 67%; inhibition of growth at 10 µM (HEp-2 [20]): 55%; inhibition of growth at 10 µM (IMR-32 [21]): 45%
O=c1c(C2N=C(c3ccccc3)SS2)coc2cc(Cl)ccc12 (stereo not given) | 95.1 µM | 76.7 µM | 57% | 91% | 81% | > 100 µM | 76% | 53% | 57.5 µM | 38.4 µM | 31% | 10.5 µM | 
O=c1c(C2N=C(c3ccccc3)SS2)coc2ccc(F)cc12 (stereo not given) | 14.6 µM | > 100 µM | 37% | 27% | 32% | 98.6 µM | 55% | 75% | 91.1 µM | > 100 µM | 51% | > 100 µM | 
O=c1c(C2N=C(c3ccccc3)SS2)coc2ccc(Cl)cc12 (stereo not given) | 10 µM | > 100 µM | 12% | 71% | 62% | 74.9 µM | 73% | 92% | 71.3 µM | 52.7 µM | 69% | 66.5 µM | 
Cc1ccc2occ(C3N=C(c4ccccc4)SS3)c(=O)c2c1 (stereo not given) | 70.7 µM | > 100 µM | 32% | 54% | 40% | > 100 µM | 67% | 53% | 66.5 µM | > 100 µM | 43% | 93.7 µM | 
O=c1[nH]cc(F)c(=O)[nH]1 [FLUOROURACIL] |  | 21 µM |  |  |  |  |  |  |  |  |  |  | inhibition of growth at 20 µM (PC-3 [22]): 20%; inhibition of growth at 20 µM (COLO 205 [23]): 12%; inhibition of growth at 20 µM (OVCAR-3): 26%
